Data from ChEMBL document CHEMBL3421610, “Antimalarial activity of 4-amidinoquinoline and 10-amidinobenzonaphthyridine derivatives” (J Med Chem, 2015).
≈ marks a conversion by molar mass, not a printed value. Calls of active or inactive are those of the source. The rule behind the calls is not given here.

Tests used:
[1] = Half life in human liver microsomes at 1 uM by LC/MS analysis; type: ADME
In short: (§1)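 Compound at 1 µM final, diluted from […], with 0.5 mg/mL pooled human or mouse liver microsomes, NADP, MgCl2 and 0.1 M PBS pH 7.4. Reaction started with 1 U/mL G6PD and shaken at 37 °C. Aliquots quenched in cold acetonitrile at 0, 10, 20, 30 and 60 min and quantified by LC/MS. Half-life from log plot of total ion chromatogram area remaining.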

[2] = Half life in mouse liver microsomes at 1 uM by LC/MS analysis; type: ADME; in short: as §1
[3] = tested on: Plasmodium falciparum; test: Antimalarial activity against chloroquine-sensitive Plasmodium falciparum D6 assessed as growth inhibition after 18 hrs by [3H]-hypoxanthine uptake assay; type: functional, organism-based
In short: (§2)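 P. falciparum clones D6, W2 and TM91C235; modified semiautomated microdilution. Compounds in DMSO, diluted in RPMI 1640 with 10% human plasma, tested over (1.56-100) x 10^-9 M; final DMSO 0.25-0.5%. Inoculum 0.5% parasitemia, 1% hematocrit. 24 h incubation, then [3H]-hypoxanthine added, further 18 h. Harvested and read by scintillation counting; IC50 by nonlinear regression.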

[4] = tested on: Plasmodium falciparum; test: Antimalarial activity against chloroquine-resistant Plasmodium falciparum W2 assessed as growth inhibition after 18 hrs by [3H]-hypoxanthine uptake assay; type: functional, organism-based; in short: as §2
[5] = tested on: Plasmodium falciparum; test: Antimalarial activity against chloroquine-resistant Plasmodium falciparum C235 assessed as growth inhibition after 18 hrs by [3H]-hypoxanthine uptake assay; type: functional, organism-based; in short: as §2
[6] = tested on: HepG2; test: Cytotoxicity against human HepG2 cells after 48 hrs by MTT assay; type: cell-based; settings: HepG2, 48 h
In short: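 HepG2 cells in supplemented MEM, plated at 9570 cells/well in 384-well format and incubated overnight at 37 °C, 5% CO2. Twelve duplicate 1.6-fold dilutions, 57–10,000 ng/ml, incubated 48 h. MTT added for 1 h at room temperature in the dark, formazan dissolved in acidified isopropanol, absorbance read. IC50 by sigmoidal variable-slope nonlinear regression; tryptanthrin control.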

[7] = target: hERG (KCNH2) (Homo sapiens, UniProt Q12809); test: Inhibition of human ERG expressed in CHL cells assessed as tail current at 10 uM after 7 mins by patch clamp assay relative to control; type: cell-based; settings: CHL cells expressing human ERG
[8] = tested on: Plasmodium berghei; test: Antimalarial activity against erythrocytic stage of chloroquine resistant Plasmodium berghei ANKA infected in mouse assessed as cure rate at 160 mg/kg, po qd administered on day 3, 4 and 5 post infection measured 3 times per week for 30 days, starting from day 3 by Thompson test; type: functional, organism-based; set-up: dose 160 mg/kg
In short: (§3)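 Male mice of 16-20 g inoculated intraperitoneally with 5 x 10^6 erythrocytes infected with CQ-resistant P. berghei ANKA. Drug given orally as a suspension once daily on days 3, 4 and 5 post-infection, five mice per dose. Blood films from day 3, three times weekly for 30 days. Cure means parasite-negative on day 30 or surviving 30 days. Mice losing >20% body weight sacrificed.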

[9] = tested on: Plasmodium berghei; test: Antimalarial activity against erythrocytic stage of chloroquine resistant Plasmodium berghei ANKA infected in mouse assessed as reduction of parasitemia at 160 mg/kg, po qd administered on day 3, 4 and 5 post infection measured 2 days post last dose relative to control; type: functional; set-up: scale not given: the % may be the effect or the level left
In short: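 Male mice of 16-20 g inoculated intraperitoneally with 5 x 10^6 erythrocytes infected with CQ-resistant P. berghei ANKA. Drug given orally as a suspension once daily on days 3, 4 and 5 post-infection, five mice per dose. Parasitemia followed by blood films from day 3, three times weekly for 30 days; infected untreated mice served as negative controls.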

[10] = tested on: Mus musculus; test: Toxicity in mouse infected with erythrocytic stage of chloroquine resistant Plasmodium berghei ANKA up to 160 mg/kg, po qd administered on day 3, 4 and 5 post infection measured over 30 days; type: organism-based, Erythrocyte; set-up: dose 160 mg/kg, route oral; settings: in vivo, 720 h
In short: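 Male mice of 16-20 g infected intraperitoneally with CQ-resistant P. berghei ANKA (5 x 10^6 infected erythrocytes). Oral dosing once daily on days 3-5, five mice per group. Animals followed for 30 days by blood films; mice losing >20% body weight sacrificed.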

[11] = Elimination half life in ICR mouse at 80 mg/kg, po; type: ADME, organism-based; set-up: dose 80 mg/kg, route oral; settings: in vivo, read-out: beta t1/2 (converted)
In short: (§4)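 Male 7-week-old ICR mice, 23–28 g, given a single intragastric dose of 80 mg/kg in DD water (100 µL/20 g). Three mice per time point; whole blood taken by cardiac puncture into lithium heparin tubes and spun to plasma. Parameters come from plasma concentration–time curves of parent drug. t1/2 = ln2/kel from the log plot. AUC by linear trapezoidal rule, extrapolated to infinity; MRT = AUMC/AUC.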

[12] = Tmax in ICR mouse at 80 mg/kg, po; type: ADME, organism-based; set-up: dose 80 mg/kg, route oral; settings: in vivo; in short: as §4
[13] = Cmax in ICR mouse at 80 mg/kg, po; type: ADME, organism-based; set-up: dose 80 mg/kg, route oral; settings: in vivo; in short: as §4
[14] = AUClast in ICR mouse at 80 mg/kg, po; type: ADME, organism-based; set-up: time 0 - last, dose 80 mg/kg, route oral; settings: plasma
[15] = AUCinfinity in ICR mouse at 80 mg/kg, po; type: ADME, organism-based; set-up: time infinity, dose 80 mg/kg, route oral; settings: plasma; in short: as §4
[16] = Apparent volume of distribution during terminal phase in ICR mouse at 80 mg/kg, po; type: ADME, organism-based; set-up: dose 80 mg/kg, route oral; settings: in vivo, read-out: Vz/F
[17] = Apparent oral clearance in ICR mouse at 80 mg/kg; type: ADME, organism-based; set-up: dose 80 mg/kg, route oral; settings: in vivo
[18] = Mean residence time in ICR mouse at 80 mg/kg, po; type: ADME, organism-based; set-up: dose 80 mg/kg, route oral; settings: in vivo; in short: as §4
[19] = tested on: Plasmodium berghei; test: Antimalarial activity against erythrocytic stage of chloroquine resistant Plasmodium berghei ANKA infected in mouse assessed as cure rate at 120 mg/kg, po qd administered on day 3, 4 and 5 post infection measured 3 times per week for 30 days, starting from day 3 by Thompson test; type: functional, organism-based; set-up: dose 120 mg/kg; in short: as §3
[20] = tested on: Plasmodium berghei; test: Antimalarial activity against erythrocytic stage of chloroquine resistant Plasmodium berghei ANKA infected in mouse assessed as cure rate at 60 mg/kg, po qd administered on day 3, 4 and 5 post infection measured 3 times per week for 30 days, starting from day 3 by Thompson test; type: functional, organism-based; set-up: dose 60 mg/kg; in short: as §3
[21] = tested on: Plasmodium berghei; test: Antimalarial activity against erythrocytic stage of chloroquine resistant Plasmodium berghei ANKA infected in mouse assessed as cure rate at 15 mg/kg, po qd administered on day 3, 4 and 5 post infection measured 3 times per week for 30 days, starting from day 3 by Thompson test; type: functional, organism-based; set-up: dose 15 mg/kg; in short: as §3
[22] = tested on: Salmonella typhi; test: Mutagenicity in Salmonella typhi by Ames test; type: toxicity, organism-based; settings: salmonella enterica subsp. enterica […]

hERG (KCNH2), sequence (Q12809 whole entry): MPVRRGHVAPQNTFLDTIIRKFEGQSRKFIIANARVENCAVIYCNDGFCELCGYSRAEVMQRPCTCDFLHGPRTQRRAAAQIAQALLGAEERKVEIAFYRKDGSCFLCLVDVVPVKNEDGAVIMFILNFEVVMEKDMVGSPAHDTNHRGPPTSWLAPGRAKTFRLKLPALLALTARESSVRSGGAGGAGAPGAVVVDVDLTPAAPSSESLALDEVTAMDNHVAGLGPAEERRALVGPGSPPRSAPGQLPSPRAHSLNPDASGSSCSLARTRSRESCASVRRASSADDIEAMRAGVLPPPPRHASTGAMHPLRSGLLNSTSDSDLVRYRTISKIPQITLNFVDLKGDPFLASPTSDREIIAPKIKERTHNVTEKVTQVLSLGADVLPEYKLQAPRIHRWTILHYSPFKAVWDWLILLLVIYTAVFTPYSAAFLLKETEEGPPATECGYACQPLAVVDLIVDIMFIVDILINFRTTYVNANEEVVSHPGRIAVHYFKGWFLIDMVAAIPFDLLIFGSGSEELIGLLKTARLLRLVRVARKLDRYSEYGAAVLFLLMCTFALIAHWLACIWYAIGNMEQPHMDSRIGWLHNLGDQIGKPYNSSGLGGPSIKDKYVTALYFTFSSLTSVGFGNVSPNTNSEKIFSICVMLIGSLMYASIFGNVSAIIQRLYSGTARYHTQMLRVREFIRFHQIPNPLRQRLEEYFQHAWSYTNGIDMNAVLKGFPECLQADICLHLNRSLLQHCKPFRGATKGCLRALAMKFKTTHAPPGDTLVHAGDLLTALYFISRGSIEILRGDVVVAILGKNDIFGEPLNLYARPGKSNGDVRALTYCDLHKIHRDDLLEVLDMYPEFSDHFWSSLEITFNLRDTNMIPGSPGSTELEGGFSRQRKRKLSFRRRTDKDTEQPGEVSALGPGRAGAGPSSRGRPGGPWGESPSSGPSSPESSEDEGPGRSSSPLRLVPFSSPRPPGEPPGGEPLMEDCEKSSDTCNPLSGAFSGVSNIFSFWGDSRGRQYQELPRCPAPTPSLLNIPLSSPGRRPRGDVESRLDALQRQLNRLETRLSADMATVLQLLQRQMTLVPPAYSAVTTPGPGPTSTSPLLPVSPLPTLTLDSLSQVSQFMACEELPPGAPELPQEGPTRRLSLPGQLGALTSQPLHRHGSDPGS

Row | SMILES | half-life at 1 µM [1] [min] | half-life at 1 µM [2] [min] | IC50 [3] [nM] | IC50 [4] [nM] | IC50 [5] [nM] | IC50 [6] [µg/mL] | inhibition at 7 min, 10 µM [7] [%] | Activity [10] | Activity [19] | other results
1 | C/C(=N/c1ccnc2cc(Cl)ccc12)NCCCN1CCCCC1 | > 60 | 25 | 25 | 36 | 14 | 23.3 (≈ 67.5 µM) | 27.7 | Non-toxic | – | Activity [8]: inactive; Activity [9]: 95.4%
2 | CCN(CC)CCCN/C(=N\c1ccnc2cc(Cl)ccc12)C(C)C | > 60 | > 60 | 22 | 42 | 25.8 | > 24.2 | – | Non-toxic | – | Activity [8]: Active; half-life [11]: 400 min; Tmax [12]: 30 min; Cmax [13]: 696 ng/mL; AUC(0-t) [14]: 3510 ng·h/mL; AUC(0-inf) [15]: 3620 ng·h/mL; Vd/F [16]: 214 L/kg; CL/F [17]: 371 mL/min/kg; MRT [18]: 458 min
3 | COc1ccc2nc3cc(Cl)ccc3c(N/C(=N/CCCN(C)C)c3ccccc3)c2n1 | 18 | 44 | 1.8 | 1.98 | 1.7 | 5.78 (≈ 12.9 µM) | 48.9 | Non-toxic | Active | Activity [20]: Active
4 | COc1ccc2nc3cc(Cl)ccc3c(N/C(C)=N/CCCN(C)C)c2n1 | > 60 | 42 | 26 | 100 | 51.3 | 18.1 (≈ 46.8 µM) | 91.5 | Non-toxic | Active | –
5 | CCN(CC)CC(C)(C)C/N=C(/Nc1c2ccc(Cl)cc2nc2ccc(OC)nc12)c1ccccc1 | > 60 | > 60 | 21.8 | 61 | 29.7 | > 24.2 | 10 | Non-toxic | – | Activity [20]: Active; Activity [21]: Active
6 | CN(C)CCCN/C(=N\c1ccnc2cc(Cl)ccc12)c1ccc(Cl)cc1 | 48 | 35 | 2 | 2.9 | 1.1 | 1.93 (≈ 4.8 µM) | 115 | – | – | Activity [22]: Non-toxic
7 | CC(C)/C(=N/c1ccnc2cc(Cl)ccc12)NCCCCN1CCCCC1 | 29 | 31 | 7.5 | 18.6 | 12 | 5.71 (≈ 14.8 µM) | 33 | Non-toxic | Active | –
8 | COc1ccc2nc3cc(Cl)ccc3c(N/C(C)=N/CCCN3CCCCC3)c2n1 | 14 | 15 | 8 | 24.9 | 13.1 | 2.81 (≈ 6.59 µM) | 94.5 | Non-toxic | Active | –
